Reference: ChEMBL document CHEMBL1127523, “Design and synthesis of side-chain conformationally restricted phenylalanines and their use for structure-activity studies on tachykinin NK-1 receptor” (J Med Chem, 1994)

Key:
Cavia porcellus = organism: Cavia porcellus; experiment: Effective concentration required for its inhibition of nonspecific binding to guinea pig ileal membranes; type: functional
Substance-K receptor = target: T1, Substance-K receptor (Rattus norvegicus, UniProt P16610); experiment: Concentration required to inhibit the specific binding of [3H]NKA to Neurokinin-2 (NK-2) receptor in rat duodenum membranes
T1 sequence (P16610 whole entry): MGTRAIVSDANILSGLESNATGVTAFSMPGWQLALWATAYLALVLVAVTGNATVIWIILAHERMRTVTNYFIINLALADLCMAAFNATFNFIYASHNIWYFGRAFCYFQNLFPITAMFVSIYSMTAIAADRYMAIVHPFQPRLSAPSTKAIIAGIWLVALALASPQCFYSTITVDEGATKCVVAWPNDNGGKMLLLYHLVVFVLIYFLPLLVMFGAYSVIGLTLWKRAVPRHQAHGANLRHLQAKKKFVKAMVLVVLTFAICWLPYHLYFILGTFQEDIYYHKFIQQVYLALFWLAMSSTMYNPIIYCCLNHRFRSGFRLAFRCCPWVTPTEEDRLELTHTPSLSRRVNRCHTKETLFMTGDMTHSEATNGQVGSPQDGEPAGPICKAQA

Neuromedin-K receptor = target: T2, Neuromedin-K receptor (Rattus norvegicus, UniProt P16177); experiment: Concentration required to inhibit the specific binding of [125I]BH-ELE to Neurokinin-3 (NK-3) receptor in rat brain synaptosomes; type: subcellular
T2 sequence (P16177 whole entry): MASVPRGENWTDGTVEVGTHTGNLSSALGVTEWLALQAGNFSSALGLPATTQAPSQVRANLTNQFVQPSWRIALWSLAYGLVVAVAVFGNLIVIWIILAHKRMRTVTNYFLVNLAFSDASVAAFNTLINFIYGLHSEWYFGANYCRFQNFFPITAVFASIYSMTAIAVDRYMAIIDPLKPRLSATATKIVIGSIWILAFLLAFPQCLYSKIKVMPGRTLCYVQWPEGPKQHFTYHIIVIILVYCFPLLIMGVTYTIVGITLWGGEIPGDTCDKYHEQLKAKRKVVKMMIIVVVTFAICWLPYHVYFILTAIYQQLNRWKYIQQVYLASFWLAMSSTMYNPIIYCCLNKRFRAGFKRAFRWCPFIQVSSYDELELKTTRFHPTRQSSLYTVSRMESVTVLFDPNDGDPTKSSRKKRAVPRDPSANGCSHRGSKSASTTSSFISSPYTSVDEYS
Procedure, shortened: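 Rat brain synaptosomes in Krebs-Ringer phosphate buffer with BSA, bacitracin and glucose. Incubated 15 min at 20 °C with 40 pM [125I]BHELE and increasing peptide concentrations, gamma counted. Triplicates, two to eight independent experiments; nonspecific binding defined with eledoisin 10⁻⁶ M. IC50 estimated from Hill plots of titration curves.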

Substance-P receptor = Substance-P receptor (Rattus norvegicus, UniProt P14600); experiment: Concentration required to inhibit the specific binding of [125I]BH-SP to Neurokinin-1 (NK-1) receptor in rat brain synaptosomes; type: subcellular
Sequence of Substance-P receptor (P14600 whole entry): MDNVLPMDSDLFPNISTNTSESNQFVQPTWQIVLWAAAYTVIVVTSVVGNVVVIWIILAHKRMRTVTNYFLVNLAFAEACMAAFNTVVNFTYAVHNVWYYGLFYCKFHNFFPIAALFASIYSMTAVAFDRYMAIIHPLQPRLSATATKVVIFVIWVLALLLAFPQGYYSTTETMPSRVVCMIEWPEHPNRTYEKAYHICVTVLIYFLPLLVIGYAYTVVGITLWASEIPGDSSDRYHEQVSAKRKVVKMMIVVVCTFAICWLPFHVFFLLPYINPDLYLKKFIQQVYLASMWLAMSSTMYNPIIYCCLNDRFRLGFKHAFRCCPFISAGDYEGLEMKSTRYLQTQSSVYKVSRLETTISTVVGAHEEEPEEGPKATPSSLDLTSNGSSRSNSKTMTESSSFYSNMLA

SMILES	EC50 (Cavia porcellus)	IC50 (Substance-K receptor)	IC50 (Neuromedin-K receptor)	IC50 (Substance-P receptor)
CSCC[C@H](NC(=O)[C@H](CC(C)C)NC(=O)CNC(=O)[C@@H](NC(=O)[C@H](Cc1ccccc1)NC(=O)[C@H](CCC(N)=O)NC(=O)[C@H](CCC(N)=O)NC(=O)[C@@H]1CCCN1C(=O)[C@H](CCCCN)NC(=O)[C@@H]1CCCN1C(=O)[C@@H](N)CCCN=C(N)N)C(C)(C)SC)C(N)=O	1.7 nM	–	–	–
CSCC[C@H](NC(=O)[C@H](CC(C)C)NC(=O)CNC(=O)[C@H](Cc1ccccc1)NC(=O)[C@@H](NC(=O)[C@H](CCC(N)=O)NC(=O)[C@H](CCC(N)=O)NC(=O)[C@@H]1CCCN1C(=O)[C@H](CCCCN)NC(=O)[C@@H]1CCCN1C(=O)[C@@H](N)CCCN=C(N)N)C1Cc2ccccc2C1)C(N)=O	1300 nM	1700 nM	> 10000 nM	2300 nM
CSCC[C@H](NC(=O)[C@H](CC(C)C)NC(=O)CNC(=O)[C@@H]1Cc2ccccc2CN1C(=O)[C@H](Cc1ccccc1)NC(=O)[C@H](CCC(N)=O)NC(=O)[C@H](CCC(N)=O)NC(=O)[C@@H]1CCCN1C(=O)[C@H](CCCCN)NC(=O)[C@@H]1CCCN1C(=O)[C@@H](N)CCCN=C(N)N)C(N)=O	–	18000 nM	20000 nM	1200 nM
CSCC[C@H](NC(=O)[C@H](CC(C)C)NC(=O)CNC(=O)[C@H](Cc1ccccc1)NC(=O)[C@@H](NC(=O)[C@H](CCC(N)=O)NC(=O)[C@H](CCC(N)=O)NC(=O)[C@@H]1CCCN1C(=O)[C@H](CCCCN)NC(=O)[C@@H]1CCCN1C(=O)[C@@H](N)CCCN=C(N)N)C(c1ccccc1)c1ccccc1)C(N)=O	226 nM	–	–	–
CSCC[C@H](NC(=O)[C@H](CC(C)C)NC(=O)CNC(=O)[C@@H](NC(=O)[C@H](Cc1ccccc1)NC(=O)[C@H](CCC(N)=O)NC(=O)[C@H](CCC(N)=O)NC(=O)[C@@H]1CCCN1C(=O)[C@H](CCCCN)NC(=O)[C@@H]1CCCN1C(=O)[C@@H](N)CCCN=C(N)N)C1c2ccccc2-c2ccccc21)C(N)=O	5.7 nM	–	–	–
CSCC[C@H](NC(=O)[C@H](CC(C)C)NC(=O)CNC(=O)[C@H](Cc1ccccc1)NC(=O)[C@@H](NC(=O)[C@H](CCC(N)=O)NC(=O)[C@H](CCC(N)=O)NC(=O)[C@@H]1CCCN1C(=O)[C@H](CCCCN)NC(=O)[C@@H]1CCCN1C(=O)[C@@H](N)CCCNC(=N)N)C(c1ccccc1)c1ccccc1)C(N)=O	–	3600 nM	17000 nM	1300 nM
CSCC[C@H](NC(=O)[C@H](CC(C)C)NC(=O)[C@@H]1CCCN1C(=O)[C@H](Cc1ccccc1)NC(=O)[C@H](Cc1ccccc1)NC(=O)[C@H](CCC(N)=O)NC(=O)[C@H](CCC(N)=O)NC(=O)[C@@H]1CCCN1C(=O)[C@H](CCCCN)NC(=O)[C@@H]1CCCN1C(=O)[C@@H](N)CCCN=C(N)N)C(N)=O	2 nM	> 10000 nM	> 10000 nM	2.9 nM
CSCC[C@H](NC(=O)[C@H](CC(C)C)NC(=O)CNC(=O)[C@H](Cc1ccccc1)NC(=O)[C@H](NC(=O)[C@H](CCC(N)=O)NC(=O)[C@H](CCC(N)=O)NC(=O)[C@@H]1CCCN1C(=O)[C@H](CCCCN)NC(=O)[C@@H]1CCCN1C(=O)[C@@H](N)CCCN=C(N)N)C1Cc2ccccc2C1)C(N)=O	4170 nM	3900 nM	> 10000 nM	2800 nM
CSCC[C@H](NC(=O)[C@H](CC(C)C)NC(=O)CNC(=O)[C@H](Cc1ccccc1)NC(=O)/C(=C/c1ccccc1)NC(=O)[C@H](CCC(N)=O)NC(=O)[C@H](CCC(N)=O)NC(=O)[C@@H]1CCCN1C(=O)[C@H](CCCCN)NC(=O)[C@@H]1CCCN1C(=O)[C@@H](N)CCCN=C(N)N)C(N)=O	3100 nM	4900 nM	> 10000 nM	–

Now from value to compound:

EC50 (Cavia porcellus)	IC50 (Substance-K receptor)	IC50 (Neuromedin-K receptor)	IC50 (Substance-P receptor)	SMILES
2.5 nM	9 nM	65 nM	2.6 nM	CSCC[C@H](NC(=O)[C@H](CC(C)C)NC(=O)CNC(=O)[C@@H](NC(=O)[C@H](Cc1ccccc1)NC(=O)[C@H](CCC(N)=O)NC(=O)[C@H](CCC(N)=O)NC(=O)[C@@H]1CCCN1C(=O)[C@H](CCCCN)NC(=O)[C@@H]1CCCN1C(=O)[C@@H](N)CCCN=C(N)N)C(C)(C)C)C(N)=O
–	41 nM	91 nM	2.5 nM	CSCC[C@H](NC(=O)[C@H](CC(C)C)NC(=O)CNC(=O)[C@@H](NC(=O)[C@H](Cc1ccccc1)NC(=O)[C@H](CCC(N)=O)NC(=O)[C@H](CCC(N)=O)NC(=O)[C@@H]1CCCN1C(=O)[C@H](CCCCN)NC(=O)[C@@H]1CCCN1C(=O)[C@@H](N)CCCNC(=N)N)C1c2ccccc2-c2ccccc21)C(N)=O
–	68 nM	170 nM	2.4 nM	CSCC[C@H](NC(=O)[C@H](CC(C)C)NC(=O)CNC(=O)[C@@H](NC(=O)[C@H](Cc1ccccc1)NC(=O)[C@H](CCC(N)=O)NC(=O)[C@H](CCC(N)=O)NC(=O)[C@@H]1CCCN1C(=O)[C@H](CCCCN)NC(=O)[C@@H]1CCCN1C(=O)[C@@H](N)CCCNC(=N)N)C(C)(C)SC)C(N)=O
–	–	1200 nM	18 nM	CSCC[C@H](NC(=O)[C@H](CC(C)C)NC(=O)CNC(=O)[C@H](CCSC)NC(=O)[C@H](Cc1ccccc1)NC(=O)[C@H](CCC(N)=O)NC(=O)[C@H](CCC(N)=O)NC(=O)[C@@H]1CCCN1C(=O)[C@H](CCCCN)NC(=O)[C@@H]1CCCN1C(=O)[C@@H](N)CCCNC(=N)N)C(N)=O
1.2 nM	380 nM	2200 nM	3.1 nM	CSCC[C@H](NC(=O)[C@H](CC(C)C)NC(=O)CNC(=O)[C@H](Cc1ccccc1)NC(=O)[C@@H](NC(=O)[C@H](CCC(N)=O)NC(=O)[C@H](CCC(N)=O)NC(=O)[C@@H]1CCCN1C(=O)[C@H](CCCCN)NC(=O)[C@@H]1CCCN1C(=O)[C@@H](N)CCCN=C(N)N)[C@H]1CCc2ccccc21)C(N)=O
1.1 nM	160 nM	190 nM	7.84 nM	CSCC[C@H](NC(=O)[C@H](CC(C)C)NC(=O)CNC(=O)[C@@H](NC(=O)[C@H](Cc1ccccc1)NC(=O)[C@H](CCC(N)=O)NC(=O)[C@H](CCC(N)=O)NC(=O)[C@@H]1CCCN1C(=O)[C@H](CCCCN)NC(=O)[C@@H]1CCCN1C(=O)[C@@H](N)CCCN=C(N)N)C(C)(C)S(C)(=O)=O)C(N)=O
–	–	7400 nM	2700 nM	CSCC[C@H](NC(=O)[C@H](CC(C)C)NC(=O)CNC(=O)[C@H](Cc1ccccc1)NC(=O)[C@H](CCSC)NC(=O)[C@H](CCC(N)=O)NC(=O)[C@H](CCC(N)=O)NC(=O)[C@@H]1CCCN1C(=O)[C@H](CCCCN)NC(=O)[C@@H]1CCCN1C(=O)[C@@H](N)CCCNC(=N)N)C(N)=O
–	520 nM	1900 nM	2400 nM	CSCC[C@H](NC(=O)[C@H](CC(C)C)NC(=O)CNC(=O)[C@H](Cc1ccccc1)NC(=O)[C@@H]1Cc2ccccc2CN1C(=O)[C@H](CCC(N)=O)NC(=O)[C@H](CCC(N)=O)NC(=O)[C@@H]1CCCN1C(=O)[C@H](CCCCN)NC(=O)[C@@H]1CCCN1C(=O)[C@@H](N)CCCN=C(N)N)C(N)=O
–	670 nM	2200 nM	500 nM	CSCC[C@H](NC(=O)[C@H](CC(C)C)NC(=O)CNC(=O)[C@@H](NC(=O)[C@H](Cc1ccccc1)NC(=O)[C@H](CCC(N)=O)NC(=O)[C@H](CCC(N)=O)NC(=O)[C@@H]1CCCN1C(=O)[C@H](CCCCN)NC(=O)[C@@H]1CCCN1C(=O)[C@@H](N)CCCNC(=N)N)C(c1ccccc1)c1ccccc1)C(N)=O
8.4 nM	950 nM	11700 nM	–	CSCC[C@H](NC(=O)[C@H](CC(C)C)NC(=O)CNC(=O)[C@H](Cc1ccccc1)NC(=O)/C(=C\c1ccccc1)NC(=O)[C@H](CCC(N)=O)NC(=O)[C@H](CCC(N)=O)NC(=O)[C@@H]1CCCN1C(=O)[C@H](CCCCN)NC(=O)[C@@H]1CCCN1C(=O)[C@@H](N)CCCN=C(N)N)C(N)=O
–	–	130 nM	–	CSCC[C@H](NC(=O)[C@H](CC(C)C)NC(=O)CNC(=O)[C@H](Cc1ccccc1)NC(=O)[C@H](Cc1ccccc1)NC(=O)[C@H](CCC(N)=O)NC(=O)[C@H](CCC(N)=O)NC(=O)[C@@H]1CCCN1C(=O)[C@H](CCCCN)NC(=O)[C@@H]1CCCN1C(=O)[C@@H](N)CCCN=C(N)N)C(N)=O [SUBSTANCE P]
–	29 nM	110 nM	0.6 nM	CSCC[C@H](NC(=O)[C@H](CC(C)C)NC(=O)CNC(=O)[C@@H](NC(=O)[C@H](Cc1ccccc1)NC(=O)[C@H](CCC(N)=O)NC(=O)[C@H](CCC(N)=O)NC(=O)[C@@H]1CCCN1C(=O)[C@H](CCCCN)NC(=O)[C@@H]1CCCN1C(=O)[C@@H](N)CCCNC(=N)N)[C@H]1CCc2cc3ccccc3cc21)C(N)=O
